9 compounds from PMC3572549 (Bioorganic & medicinal chemistry, 2012) can be followed below.

For series [1], the system named is cellular microtubules in A-10 cells. Put plainly: Loss of cellular. The series is classed as cell-based, rat. The following applies: for Effect on cellular microtubules (in words): concentrations as high as 10 or 40 µM. The gist of the method:
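Rat aortic smooth muscle A-10 cells were exposed to DMSO vehicle or test compound for 18 h, fixed in cold methanol, and stained for β-tubulin by indirect immunofluorescence. […] It is reported as mean ±SD of 3–4 independent experiments.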

Series [2] relates to MDA-MB-435 cells. Put plainly: Cell cycle distribution by flow cytometry. The class given is cell-based, human. The following applies: 44.1 nM or 73.5 nM, 18 h. In general terms: Flow cytometry measures light scatter and fluorescence of single cells or particles in a stream.
Series [3] concerns purified porcine brain tubulin. The series can be described thus: Preliminary study of inhibition of tubulin polymerization. The following applies: porcine brain tubulin 2.5 mg/mL, absorbance at 340 nm, 37 °C. The class given is biochemical. The gist of the method:
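Porcine brain tubulin (2.5 mg/mL) was incubated with test compound, colchicine or DMSO vehicle. Polymerization was followed turbidimetrically as absorbance at 340 nm at 37 °C.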

The test system of series [4] is mitotic spindles. Put plainly: Formation of aberrant mitotic spindles. The series is classed as cell-based. The following applies: data not shown.
Series [5] in a line: Water solubility. The series is classed as physicochemical.

As for `COc1ccc(Nc2nc(N)nc3[nH]c4ccccc4c23)cc1` [Compound 4, N^4-(4-Methoxyphenyl)-9H-pyrimido[4,5-b]indole-2,4-diamine], the “Effect on cellular microtubules (in words)” value (shortened to “Effect … (in words)”) in series [1] was “inactive”. As for `COc1ccc(N(C)c2nc(N)nc3[nH]c4ccccc4c23)cc1` [Compound 6, N^4-(4-Methoxyphenyl)-N^4-methyl-9H-pyrimido[4,5-b]indole-2,4-diamine], in series [1] (500 nM 6, 18 h incubation), the “Effect on interphase microtubule network (immunofluorescence)” value is given as “extensive loss of the interphase microtubule network”. Also, the “Effect … (in words)” value in series [1] was “active”. In addition, the “Effect on cell cycle distribution” value in series [2] is “accumulation of cells in the G2/M phase of the cell cycle”. For the same compound, in series [3], the “Inhibition of tubulin assembly (initial study, in words)” value was “potent inhibitor of tubulin assembly”. Besides, the “Effect on mitotic spindles” value in series [4] was “caused the formation of aberrant mitotic spindles”.

Take `COc1ccc(N(C)c2nc(N)nc3[nH]c4ccccc4c23)cc1.Cl` [Compound 6·HCl, 4-((4-Methoxyphenyl)(methyl)amino)-9H-pyrimido[4,5-b]indol-2-aminium chloride]: the Solubility in water result in series [5] is “freely soluble in water”. As to `COc1ccc(N(C)c2nc(NC(=O)C(C)(C)C)nc3[nH]c4ccccc4c23)cc1` [Compound 7, N-{4-[(4-Methoxyphenyl)(methyl)amino]-9H-pyrimido[4,5-b]indol-2-yl}-2,2-dimethylpropanamide], in series [1], the “Effect … (in words)” value was “inactive”. Regarding `COc1cccc(N(C)c2nc(N)nc3[nH]c4ccccc4c23)c1` [Compound 10, N^4-(3-Methoxyphenyl)-N^4-methyl-9H-pyrimido[4,5-b]indole-2,4-diamine], the “Effect … (in words)” value in series [1] is “inactive”. Take `COc1cc(Nc2nc(N)nc3[nH]c4ccccc4c23)cc(OC)c1OC` [Compound 12, N^4-(3,4,5-Trimethoxyphenyl)-9H-pyrimido[4,5-b]indole-2,4-diamine]: the “Effect … (in words)” value in series [1] was “inactive”. On to `Cc1ccc(N(C)c2nc(N)nc3[nH]c4ccccc4c23)cc1` [Compound 13, N^4-Methyl-N^4-(4-methylphenyl)-9H-pyrimido[4,5-b]indole-2,4-diamine], for which the “Effect … (in words)” value in series [1] is “inactive”. Consider `CCN(c1ccc(OC)cc1)c1nc(N)nc2[nH]c3ccccc3c12` [Compound 14, N^4-Ethyl-N^4-(4-methoxyphenyl)-9H-pyrimido[4,5-b]indole-2,4-diamine], for which the “Effect … (in words)” value in series [1] is reported as “active”. The “Effect on mitotic spindles” value in series [4] was “caused the formation of aberrant mitotic spindles”. Regarding `CCOc1ccc(N(C)c2nc(N)nc3[nH]c4ccccc4c23)cc1` [Compound 15, N^4-(4-Ethoxyphenyl)-N^4-methyl-9H-pyrimido[4,5-b]indole-2,4-diamine], in series [1], the “Effect … (in words)” value is listed as “active”. For the same compound, the “Effect on mitotic spindles” value in series [4] is recorded as “caused the formation of aberrant mitotic spindles”.
